These results are taken from ChEMBL document CHEMBL1125825, “Hydrophobicity parameters for platinum complexes” (J Med Chem, 1991).

Series [1] in a line: Partition coefficient (logP). Format: physicochemical. The conditions noted are these: octanol/water. Summed up:
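Octanol/water shake-flask partitioning used equal phase volumes shaken at 300 agitations/min at 37 °C. Phases were separated at various times, and Pt in each phase was measured by graphite-furnace atomic absorption. P is the octanol Pt concentration divided by the aqueous Pt concentration, reported as log P, with the mean ± range of 6-10 independent experiments.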

The species entered for the next series is Mus musculus. The series is described as follows: Median survival time of treated mice with respect to untreated controls. Format: functional, organism-based. Put shortly: (§1)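 P388 murine leukemia model in female DBA/2 mice given 10^6 cells on day 0. A single treatment was given on day 1 with the platinum complex freshly dissolved in 0.4% Klucel. T/C is the median survival time of treated mice relative to untreated controls.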

For the next series, the system named is P388. The series is described as follows: Optimal dose evaluated for antitumor activity against P388 murine leukemia cells in female DBA/2 mice. Format: functional, cell-based. The conditions noted are these: Mus musculus. Summed up: as §1

As a reminder, the logP is the decadic logarithm of the partition coefficient of the neutral form, usually between octanol and water. Lower therefore signals a more hydrophilic compound. On to “cis-di-amonium, di-nitarte platinum (II) [listing 1 of 2 here]”, for which, in series [1], the logP was -3.36. As usually defined, the T/C is the ratio of treated to control. “cis-di-methylamino, di-nitrate platinum (II) [listing 1 of 2 here]”: in the series filed under Mus musculus, the T/C was 161%. In the series on P388, the Optimal dose turned out to be 26 µmol/kg. In the case of “cis-di-cyclohexylamino,di-nitrate platinum (II) [listing 1 of 2 here]”, the T/C in the series listed under Mus musculus turned out to be 173%. In addition, the Optimal dose in the series with P388 came to 97 µmol/kg. For the substance “cis-di-amonium, di-nitarte platinum (II) [listing 2 of 2 here]”, the T/C in the series listed under Mus musculus turned out to be 123%. In addition, the Optimal dose in the series on P388 is 3.5 µmol/kg. Substance “cis-di-pyridinium (4-acetyle),di-nitrate platinum (II)” displayed a logP in series [1] of -1.41.

In series [1], “cis-di-pyridinium,dinitrate platinum (II) [listing 1 of 2 here]” showed a logP of -1.59. The substance “cis-di-methylamino,di-chloro platinum (II) [listing 1 of 2 here]” yielded a logP in series [1] of -1.68. “cis-di-cyclopentylamino, dichloro platinum (II) [listing 1 of 2 here]” returned a logP in series [1] of 0.81. “cis-di-pyridinium,dinitrate platinum (II) [listing 2 of 2 here]” gave a T/C in the series filed under Mus musculus of 125%. In the series on P388, this substance returned an Optimal dose of 105 µmol/kg.

CISPLATIN [listing 1 of 2 here] came in with a T/C in the series listed under Mus musculus of 200%. In the series with P388, the Optimal dose turned out to be 27 µmol/kg. “cis-di-cycloheptylamino,di-nitrate platinum (II) [listing 1 of 2 here]” gave a T/C in the series filed under Mus musculus of 133%. In addition, in the series on P388, the Optimal dose is 92 µmol/kg. With “cis-di-pyridinium (4-chloro),di-nitrate platinum (II) [listing 1 of 2 here]”, in the series filed under Mus musculus, the T/C came out at 130%. Also, in the series on P388, the Optimal dose came out at 183 µmol/kg. Take “cis-di-cycloheptylamino,di-nitrate platinum (II) [listing 2 of 2 here]”: in series [1], the logP is -0.35. The substance “cis-di-pyridinium (4-diaminomethane),di-nitrate platinum (II) [listing 1 of 2 here]” displayed a T/C in the series filed under Mus musculus of 110%. The Optimal dose in the series with P388 was determined as 495 µmol/kg. Regarding “cis-di-cyclopentyleamino,di-nitrate platinum (II) [listing 1 of 2 here]”, the logP in series [1] is listed as -1.14. As for “cis-di-pyridinium (4-methanol),di-nitrate platinum (II)”, the logP in series [1] was -2.13. Substance “cis-di-methylamino, di-nitrate platinum (II) [listing 2 of 2 here]” yielded a logP in series [1] of -3.28.

For “cis-di-pyridinium (4-diaminomethane),di-nitrate platinum (II) [listing 2 of 2 here]”, in series [1], the logP is reported as -0.83. In series [1], “cis-di-isopropyleamino,dichloro platinum (II)” displayed a logP of -0.32.

In turn, “cis-di-cyclohexylamino,di-nitrate platinum (II) [listing 2 of 2 here]” registered a logP in series [1] of -0.91. Regarding “cis-di-cyclobutyleamino,di-chloro platinum (II) [listing 1 of 2 here]”, in series [1], the logP is 0.36.

Regarding “cis-di-cyclopentylamino, dichloro platinum (II) [listing 2 of 2 here]”, the T/C in the series filed under Mus musculus was determined as 172%. In the series on P388, this substance returned an Optimal dose of 572 µmol/kg. For “cis-di-pyridinium (4-chloro),di-nitrate platinum (II) [listing 2 of 2 here]”, the logP in series [1] is listed as -1.06. CISPLATIN [listing 2 of 2 here] had a logP in series [1] of -2.19. “cis-di-methylamino,di-chloro platinum (II) [listing 2 of 2 here]” registered a T/C in the series listed under Mus musculus of 175%. The Optimal dose with P388 was 76 µmol/kg. Taken in the same sequence, the figures for “cis-di-cyclobutyleamino,di-chloro platinum (II) [listing 2 of 2 here]” were 199% and 147 µmol/kg. In the series filed under Mus musculus, “cis-di-cyclopentyleamino,di-nitrate platinum (II) [listing 2 of 2 here]” came in with a T/C of 193%. The Optimal dose with P388 worked out at 51 µmol/kg.
